Experiment [1] deals with T1, Nucleoside triphosphate diphosphohydrolase 3 (Rattus norvegicus) (UniProt A6I415).
T1 sequence (whole entry): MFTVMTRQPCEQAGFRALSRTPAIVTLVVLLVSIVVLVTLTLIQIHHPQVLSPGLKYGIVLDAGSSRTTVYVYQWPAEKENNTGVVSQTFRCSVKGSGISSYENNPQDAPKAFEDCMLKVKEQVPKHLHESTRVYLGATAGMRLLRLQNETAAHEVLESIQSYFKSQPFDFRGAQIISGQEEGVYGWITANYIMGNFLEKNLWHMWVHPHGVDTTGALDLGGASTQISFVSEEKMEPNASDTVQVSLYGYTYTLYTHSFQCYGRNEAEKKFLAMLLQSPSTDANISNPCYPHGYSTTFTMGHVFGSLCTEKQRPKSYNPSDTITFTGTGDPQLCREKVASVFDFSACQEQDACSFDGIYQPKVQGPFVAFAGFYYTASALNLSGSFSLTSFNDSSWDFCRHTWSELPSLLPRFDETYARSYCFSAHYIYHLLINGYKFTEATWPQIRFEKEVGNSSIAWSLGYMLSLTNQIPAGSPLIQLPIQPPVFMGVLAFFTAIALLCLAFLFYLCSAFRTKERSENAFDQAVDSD
The experiment can be described thus: Inhibition of rat NTPDase3 expressed in CHO cells using ATP as substrate preincubated for 10 mins followed by substrate addition measured after 10 mins by malachite green reagent-based assay. Set-up: concentration or dose not given beside the values. The experiment is classed as cell-based. An outline of the steps: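 Rat NTPDase1, 2 or 3 from electroporated CHO cells. Final enzyme amounts: NTPDase1 0.99 μg, NTPDase2 1.21 μg, NTPDase3 1.04 μg, NTPDase8 1.85 μg. Buffer 50 mM Tris-HCl with 5 mM CaCl2, pH 7.4. Enzyme and compound held 10 min at 37 °C, then ATP (0.5 mM) added for 10 min at 37 °C. Malachite green added and absorbance read at 630 nm.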

For the next experiment, the species on record is Homo sapiens. The experiment is described as follows: Selectivity index, ratio of IC50 for human TNAP to IC50 for human IAP.

From ChEMBL document CHEMBL4270558, “Exploration of carboxy pyrazole derivatives: Synthesis, alkaline phosphatase, nucleotide pyrophosphatase/phosphodiesterase and nucleoside triphosphate diphosphohydrolase inhibition studies with potential anticancer profile” (Eur J Med Chem, 2018) come the findings set out here.

What is called inhibition is the change of the read-out against control, counted positive when it falls.

Regarding `Cc1ccc(Oc2c(C)nn(C(=O)c3ccc(Cl)cc3)c2C)cc1`, in experiment [1], the inhibition was found to be 49.1%. On the same count and under the same terms, with `Cc1nn(C(=O)c2ccc3ccccc3c2)c(C)c1Cl` the figure was 49.3%; with `Cc1cc(C)n(C(=O)c2ccc3ccccc3c2)n1`, 43.6%; with `Cc1n[nH]c(C)c1Oc1ccc2ccccc2c1`, 40.2%. On the same count and under the same terms, under `Cc1ccc(C(=O)n2[nH]c(C)cc2=O)cc1` stands 43.6%. On to `Cc1cc(C)n(C(=O)c2ccc(N)cc2)n1`, for which the Ratio IC50 in the experiment filed under Homo sapiens came to 9. In experiment [1], this compound came in with an inhibition of 40.6%. In turn, `Cc1nn(C(=O)c2ccc(Cl)cc2)c(C)c1Cl` showed an inhibition in experiment [1] of 37.8%. `Cc1cccc(C(=O)n2nc(C)c(Cl)c2C)c1` gave an inhibition in experiment [1] of 46.4%. Same read-out and setting: under `Cc1cccc(C(=O)n2nc(C)cc2C)c1` stands 36.3%; under `Cc1ccc(Oc2c(C)nn(C(=O)c3ccc(N)cc3)c2C)cc1`, 47%. Still for that read-out and setting: under `Cc1cc(=O)n(C(=O)c2ccc(N)cc2)[nH]1` stands 38.7%. On to `Cc1cc(C)n(C(=O)c2ccccc2C)n1`, for which the inhibition in experiment [1] was 38.5%. The same measure, in the same setting: under `Cc1ccc(C(=O)n2nc(C)c(Cl)c2C)cc1` stands 47.6%; under `Cc1nn(C(=O)c2ccc(N)cc2)c(C)c1Cl`, 47.3%. The same measure, in the same setting: with `Cc1nn(C(=O)/C=C/c2ccccc2)c(C)c1Cl` the figure was 42.9%; with `Cc1nn(C(=O)c2ccncc2)c(C)c1Cl`, 42.9%. Still for that read-out and setting: with `Cc1nn(C(=O)[C@H](C)c2ccc(CC(C)C)cc2)c(C)c1Cl` the figure was 48.3%; with `Cc1cc(C)n(C(=O)c2ccc(Cl)cc2)n1`, 40.9%; with `Cc1ccccc1C(=O)n1nc(C)c(Cl)c1C`, 37.8%. In experiment [1], `Cc1cc(C)n(C(=O)c2ccncc2)n1` showed an inhibition of 46.8%.
